Experiment [1] addresses Quadruplex DNA. Briefly: Displacement of Thiazole orange from c-Kit2 G4 quadruplex DNA incubated for 3 mins by spectrofluorimetry. It counts as nucleic-acid assay. The method in brief: (§1)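 Pre-folded DNA (0.25 μM) in K phosphate/KCl buffer was mixed with thiazole orange: 0.50 μM for G4s, 0.75 μM for duplex. Ligand was added stepwise from 0.5 to 10 equiv, with 3 min equilibration at 20 °C after each addition. Excitation 495 nm; emission read at 543 nm. Displacement % = 100 − (F/F0 × 100). DC50 is the concentration giving 50% displacement.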

For experiment [2], the system named is Quadruplex DNA. Briefly: Stabilization of G4 quadruplex DNA in human U2OS cells assessed as increase in number of G4 foci at 2 uM incubated for 24 hrs by immunofluorescence microscopy. Type of experiment: cell-based.
The subject of experiment [3] is U2OS. Briefly: Induction of DNA:RNA hybrid formation in human U2OS cells assessed as increase in R loop formation at 10 uM incubated for 60 mins by S9.6 immunofluorescence microscopy. Type of experiment: functional, cell-based. The method in brief: (§2)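 U2OS cells were treated at 10 μM for 5–60 min, 24 h after seeding, then fixed in cold methanol and permeabilized with acetone. Stained with S9.6 antibody and anti-nucleolin. The nucleolar signal was subtracted from total nuclear S9.6 fluorescence, and values were normalized to the untreated mean; two biological replicates.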

Experiment [4] concerns Quadruplex DNA. The experiment is described as follows: Displacement of Thiazole orange from c-Kit2 G4 quadruplex DNA incubated for 3 mins by spectrofluorimetry relative to control. It counts as nucleic-acid assay. The method in brief: as §1
In experiment [5] the test system is Quadruplex DNA. Briefly: Stabilization of G4 quadruplex DNA in human U2OS cells assessed as colocalization of TRF2/[…] foci at 2 uM incubated for 24 hrs by immunofluorescence microscopy (reference value: 18.4 +/- 2.81%). Type of experiment: cell-based.
Experiment [6] concerns U2OS. Briefly: Cytotoxicity against human U2OS cells assessed as reduction in cell viability incubated for 1 hr followed by 48 hrs of recovery in drug free medium by MTT assay. It counts as functional, cell-based. In short, it runs like this:
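Cells grown in DMEM with 10% FBS and 1% glutamine at 37 °C, 5% CO2, and seeded 25 × 10^4 per well. Treatment began 24 h after seeding and lasted 1 or 24 h, followed by 48 h in drug-free medium. MTT was added for 1 h at 37 °C, then DMSO solubilization and absorbance at 595 nm. IC50 came from linear regression; two independent experiments, each in triplicate.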

The nature of experiment [7]: Effect on hairpin-duplex DNA architecture at 10 mol.equiv by circular dichroism spectral analysis. The method in brief: (§3)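 CD spectra of 15 μM G4s or 30 μM hairpin in 20 mM K phosphate pH 7.0 with 5 mM KCl, after annealing. Recorded at 20 °C over 230–360 nm, three scans averaged, buffer baseline subtracted. Ligand was added at 10 mol equiv to the folded DNA from a 10 mM DMSO stock.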
A general note: Circular dichroism is the unequal absorption of left and right circularly polarised light.

The test system of experiment [8] is Quadruplex DNA. The experiment is described as follows: Effect on c-Kit2 G4 quadruplex DNA architecture at 10 mol.equiv by circular dichroism spectral analysis. Type of experiment: nucleic-acid assay. The method in brief:
as §3

Experiment [9] has as its system U2OS. The experiment is described as follows: Induction of DNA:RNA hybrid formation in human U2OS cells assessed as increase in R loop formation at 10 uM incubated for 30 mins by S9.6 immunofluorescence microscopy. It counts as functional, cell-based. The method in brief: as §2
The subject of experiment [10] is Quadruplex DNA. The experiment is described as follows: Stabilization of G4 quadruplex DNA in human U2OS cells assessed as TRF2 foci per cell at 2 uM incubated for 24 hrs by immunofluorescence microscopy (reference value: 15.8 +/- 2.6%). It counts as cell-based.

Here are results for one molecule from ChEMBL document CHEMBL4402581, “Monohydrazone Based G-Quadruplex Selective Ligands Induce DNA Damage and Genome Instability in Human Cancer Cells” (J Med Chem, 2020).

One may read the inhibition as the share of the control response that was lost under treatment. In general, IC50 refers to the concentration needed to halve the response being measured.

Each structure is given as a SMILES string. Calls of active or inactive are those of the source. The calls are words filed in the database; no cut-off is given here.

In turn, `CC(C)(C)c1cc(/C=N/NC(=N)N)c(O)c(/C=C2/C(=O)Nc3c2ccc2ccccc32)c1.Cl` showed a DC50 on Quadruplex DNA [1] of 7.8 µM. In addition, the outcome with Quadruplex DNA [2], with U2OS [3] and with U2OS [9] was Active. The inhibition in the experiment on Quadruplex DNA [4] amounted to 100%. Besides, the Activity turned out to be 16.4% in the experiment with Quadruplex DNA [5] and 15% in the experiment with Quadruplex DNA [10]. The IC50 in the experiment with U2OS [6] worked out at 12.5 µM. Also, the outcome (in experiment [7]; in the experiment with Quadruplex DNA [8]) was inactive.
